The target of assay [1] is T1, Vitamin D3 receptor (Homo sapiens) (UniProt P11473).
T1 sequence (whole entry): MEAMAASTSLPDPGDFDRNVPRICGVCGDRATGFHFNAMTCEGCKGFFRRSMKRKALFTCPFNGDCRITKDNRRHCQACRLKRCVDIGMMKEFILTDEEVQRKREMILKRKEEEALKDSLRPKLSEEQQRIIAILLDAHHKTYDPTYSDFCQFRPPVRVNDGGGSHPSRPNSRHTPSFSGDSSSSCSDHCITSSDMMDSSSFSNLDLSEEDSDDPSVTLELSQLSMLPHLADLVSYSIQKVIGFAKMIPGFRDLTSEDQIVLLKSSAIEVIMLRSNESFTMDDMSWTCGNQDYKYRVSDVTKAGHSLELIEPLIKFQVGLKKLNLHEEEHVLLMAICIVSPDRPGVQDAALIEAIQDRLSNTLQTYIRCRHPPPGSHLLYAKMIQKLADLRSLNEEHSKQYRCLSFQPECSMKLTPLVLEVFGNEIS
In words: Binding affinity to VDR (unknown origin) at 1 uM by fluorescence polarization assay relative to calcipotriol. The procedure, abridged: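 PolarScreen VDR competitor fluorescence polarization assay with compounds at 1 μM in triplicate. Read-out used 535 nm excitation and 590 nm emission filters.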

Assay [2] in a line: Cytotoxicity against rat LTC-14 cells assessed as reduction in cell proliferation incubated for 24 hrs by MTT assay. The conditions noted are these: LTC-14, 24 h. The assay is classed as cell-based. Background: Tetrazolium dyes change colour on reduction, which living cells bring about.
For assay [3], the system named is LTC-14. In words: Inhibition of rat LTC-14 cell activation assessed decrease in TGF-beta1 induced Colla1 mRNA expression at 0.5 uM incubated for 24 hrs by q-PCR analysis. The assay is classed as functional. The procedure, abridged: (§1)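 Immortalized rat PSC line LTC-14, about 1×10^5 cells per well, was grown 24 h at 37 °C in 5% CO2. Cells then received compound (0.5 μM) plus TGF-β1 for 24 h; TGF-β1 is stated as 0.5 ng/mL in the text and 5 ng/mL in the methods. Col1a1 and Acta2 mRNA were measured by RT-qPCR. Mean ± SD versus TGF-β1 alone.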

Assay [4] deals with LTC-14. In words: Inhibition of rat LTC-14 cells activation assessed decrease in TGF-beta1 induced Acta2 mRNA expression at 0.5 uM incubated for 24 hrs by q-PCR analysis. The assay is classed as functional, cell-based. The procedure, abridged: as §1
The subject of assay [5] is LTC-14. Briefly: Inhibition of rat LTC-14 cells activation assessed decrease in TGF-beta1 induced collagen 1 protein expression at 0.5 uM incubated for 24 hrs by Western blot analysis. The assay is classed as functional, cell-based. Put shortly:
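LTC-14 cells were treated for 24 h with compound (0.5 μM) plus TGF-β1 (0.5 ng/mL in the text, 5 ng/mL in the methods). Lysates were run on 10% SDS-PAGE, transferred to PVDF and probed with rabbit anti-collagen I, with β-actin as reference. Bands were quantified by densitometry versus TGF-β1 alone.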

The values below come from ChEMBL document CHEMBL4765486, “Novel Nonsecosteroidal Vitamin D Receptor Modulator Combined with Gemcitabine Enhances Pancreatic Cancer Therapy through Remodeling of the Tumor Microenvironment” (J Med Chem, 2021).

Broadly, the IC50 is the concentration at which inhibition is half-maximal.

Calls of active or inactive are those of the source.

Take `CCN(CC)CCCNC(=O)c1ccc(C(CC)(CC)c2ccc(OCCCCC(O)(CC)CC)c(C)c2)n1CC`: in assay [1], the RBA entry is “inactive”. For the same molecule, the half-inhibitory concentration (IC50) in assay [2] was greater than 10 µM. Moreover, the inhibition entry in assay [3], in assay [4] and in assay [5] was “Active” each time.

With `CCN(CC)CCCNC(=O)c1cc(C(CC)(CC)c2ccc(OCCCC(O)(CC)CC)c(C)c2)cn1CC`, in assay [1] (filed as agonist), the RBA is 46%. Moreover, in assay [2], the IC50 was greater than 10 µM. The inhibition entry in assay [3], in assay [4] and in assay [5] was “Active” throughout.

In the case of `CCN(CC)CCCNC(=O)c1cc(C(CC)(CC)c2ccc(OCCCCC(O)(CC)CC)c(C)c2)cn1CC`, the RBA in assay [1] was found to be 27%. The half-inhibitory concentration (IC50) in assay [2] is greater than 10 µM. Moreover, the inhibition entry in assay [3], in assay [4] and in assay [5] was “Active” throughout.

On to `CCn1cc(C(CC)(CC)c2ccc(OCC(C)O)c(C)c2)cc1C(=O)NCCCN1CCN(C)CC1` (stereo not given), for which the RBA in assay [1] (filed as agonist) came out at 62%. Also, the half-maximal inhibitory concentration (IC50) in assay [2] was greater than 10 µM. Besides, the inhibition entry in assay [3], in assay [4] and in assay [5] was “Active” throughout.

In the case of `CCN(CC)CCCNC(=O)c1cc(C(CC)(CC)c2ccc(OCC(O)C3CC3)c(C)c2)cn1CC` (stereo not given), the RBA in assay [1] (filed as agonist) came to 40%. Moreover, the IC50 in assay [2] was greater than 10 µM. Also, the inhibition entry in assay [3], in assay [4] and in assay [5] was “Active” in each case.

Take `CCCC(O)(CCC)CCOc1ccc(C(CC)(CC)c2ccc(C(=O)NCCCN(CC)CC)n2CC)cc1C`: the RBA in assay [1] (filed as agonist) was determined as 54%. Besides, in assay [2], the IC50 was greater than 10 µM. The inhibition result in assay [3], in assay [4] and in assay [5] was “Active” in each case.

`CCN(CC)CCNC(=O)c1ccc(C(CC)(CC)c2ccc(OCCCCC(O)(CC)CC)c(C)c2)n1CC`: the RBA in assay [1] (filed as agonist) turned out to be 71%. Also, the IC50 in assay [2] is greater than 10 µM. In addition, the inhibition entry in assay [3], in assay [4] and in assay [5] was “Active” in each case.

In the case of `CCC(O)COc1ccc(C(CC)(CC)c2cc(C(=O)NCCCN(CC)CC)n(CC)c2)cc1C` (stereo not given), the RBA in assay [1] (filed as agonist) stood at 64%. The IC50 in assay [2] was greater than 10 µM. Also, the inhibition entry in assay [3], in assay [4] and in assay [5] was “Active” in each case.

For the molecule `CCN(CC)CCCNC(=O)c1ccc(C(CC)(CC)c2ccc(OCCCC(C)(C)O)c(C)c2)n1CC`, in assay [1], the RBA came out at 33%. In assay [2], the 50% inhibitory concentration (IC50) was greater than 10 µM. In addition, the inhibition result in assay [3], in assay [4] and in assay [5] was “Active” each time.

Turning to `CCN(CC)CCCNC(=O)c1cc(C(CC)(CC)c2ccc(OCCCC(C)(C)O)c(C)c2)cn1CC`, the RBA in assay [1] is 24%. In addition, in assay [2], the IC50 was greater than 10 µM. Besides, the inhibition result in assay [3], in assay [4] and in assay [5] was “Active” each time.

On to `CCN(CC)CCCNC(=O)c1cc(C(CC)(CC)c2ccc(OCCCCCC(C)(C)O)c(C)c2)cn1CC`, for which the RBA result in assay [1] is “inactive”. In addition, the IC50 in assay [2] is greater than 10 µM. Besides, the inhibition entry in assay [3], in assay [4] and in assay [5] was “Active” in each case.

For the molecule `CCn1c(C(=O)NCCCN2CCN(C)CC2)ccc1C(CC)(CC)c1ccc(OCCC(C)(C)O)c(C)c1`, the RBA in assay [1] (filed as agonist) worked out at 54%. The 50% inhibitory concentration (IC50) in assay [2] was greater than 10 µM. For the same molecule, the inhibition result in assay [3], in assay [4] and in assay [5] was “Active” each time.

In the case of `CCN(CC)CCCNC(=O)c1cc(C(CC)(CC)c2ccc(OCCC(O)(CC)CC)c(C)c2)cn1CC`, the RBA in assay [1] (filed as agonist) was 51%. Besides, in assay [2], the concentration for half-maximal inhibition (IC50) is greater than 10 µM. The inhibition entry in assay [3], in assay [4] and in assay [5] was “Active” in each case.

Regarding `CCn1c(C(=O)NCCN2CCOCC2)ccc1C(CC)(CC)c1ccc(OCCC(C)(C)O)c(C)c1`, the RBA in assay [1] worked out at 18%. Further, the half-maximal inhibitory concentration (IC50) in assay [2] is greater than 10 µM. For the same molecule, the inhibition entry in assay [3], in assay [4] and in assay [5] was “Active” in each case.

Regarding `CCn1c(C(=O)NCC2CCOCC2)ccc1C(CC)(CC)c1ccc(OCCC(C)(C)O)c(C)c1`, in assay [1] (filed as agonist), the RBA turned out to be 77%. Moreover, in assay [2], the IC50 is greater than 10 µM. Further, the inhibition result in assay [3], in assay [4] and in assay [5] was “Active” each time.

In the case of `CCN(CC)CCCNC(=O)c1cc(C(CC)(CC)c2ccc(OCCCCC(C)(C)O)c(C)c2)cn1CC`, the RBA in assay [1] was 33%. In addition, the half-maximal inhibitory concentration (IC50) in assay [2] is greater than 10 µM. Besides, the inhibition result in assay [3], in assay [4] and in assay [5] was “Active” each time.

For `CCN(CC)CCNC(=O)c1cc(C(CC)(CC)c2ccc(OCCCCC(O)(CC)CC)c(C)c2)cn1CC`, the RBA in assay [1] (filed as agonist) was found to be 41%. Moreover, in assay [2], the 50% inhibitory concentration (IC50) is greater than 10 µM. Besides, the inhibition entry in assay [3], in assay [4] and in assay [5] was “Active” in each case.

Regarding `CCn1cc(C(CC)(CC)c2ccc(OCC(C)O)c(C)c2)cc1C(=O)NCCCN(CCO)CCO` (stereo not given), the RBA in assay [1] (filed as agonist) was determined as 70%. Also, in assay [2], the 50% inhibitory concentration (IC50) is greater than 10 µM. Besides, the inhibition result in assay [3], in assay [4] and in assay [5] was “Active” in each case.

For `CCN(CC)CCCNC(=O)c1ccc(C(CC)(CC)c2ccc(OCC(O)C3CC3)c(C)c2)n1CC` (stereo not given), the RBA in assay [1] is 39%. For the same molecule, in assay [2], the half-inhibitory concentration (IC50) was greater than 10 µM. The inhibition result in assay [3], in assay [4] and in assay [5] was “Active” throughout.

For the molecule `CCN(CC)CCNC(=O)c1cc(C(CC)(CC)c2ccc(OCCC(O)(CC)CC)c(C)c2)cn1CC`, in assay [1] (filed as agonist), the RBA stood at 80%. For the same molecule, in assay [2], the half-maximal inhibitory concentration (IC50) was greater than 10 µM. Moreover, the inhibition entry in assay [3], in assay [4] and in assay [5] was “Active” throughout.

`CCn1cc(C(CC)(CC)c2ccc(OCC(C)O)c(C)c2)cc1C(=O)NCCCN1CCOCC1` (stereo not given): the RBA in assay [1] (filed as agonist) was determined as 71%. Besides, the IC50 in assay [2] was greater than 10 µM. The inhibition result in assay [3], in assay [4] and in assay [5] was “Active” in each case.

For `CCN(CC)CCNC(=O)c1cc(C(CC)(CC)c2ccc(OCCCC(O)(CC)CC)c(C)c2)cn1CC`, the RBA in assay [1] was 31%. In addition, the half-inhibitory concentration (IC50) in assay [2] was greater than 10 µM. Besides, the inhibition entry in assay [3], in assay [4] and in assay [5] was “Active” each time.

For `CCn1c(C(=O)NCC2CCCO2)ccc1C(CC)(CC)c1ccc(OCCC(C)(C)O)c(C)c1` (stereo not given), the RBA in assay [1] (filed as agonist) stood at 59%. The IC50 in assay [2] was greater than 10 µM. In addition, the inhibition entry in assay [3], in assay [4] and in assay [5] was “Active” throughout.

For the molecule `CCN(CC)CCNC(=O)c1ccc(C(CC)(CC)c2ccc(OCCCC(O)(CC)CC)c(C)c2)n1CC`, the RBA in assay [1] stood at 38%. Moreover, the IC50 in assay [2] was greater than 10 µM. In addition, the inhibition entry in assay [3], in assay [4] and in assay [5] was “Active” in each case.
